PHOSPHO1 block: PHOSPHO1 (human) inhibition; Q8TCT1; recombinant PHOSPHO1, absorbance phosphatase assay; inhibition, % at 13.3 µM; actives 1.1% (n = 290,000); in the data active means inhibition above about 60%
Target sequence (Q8TCT1 whole entry, looked up): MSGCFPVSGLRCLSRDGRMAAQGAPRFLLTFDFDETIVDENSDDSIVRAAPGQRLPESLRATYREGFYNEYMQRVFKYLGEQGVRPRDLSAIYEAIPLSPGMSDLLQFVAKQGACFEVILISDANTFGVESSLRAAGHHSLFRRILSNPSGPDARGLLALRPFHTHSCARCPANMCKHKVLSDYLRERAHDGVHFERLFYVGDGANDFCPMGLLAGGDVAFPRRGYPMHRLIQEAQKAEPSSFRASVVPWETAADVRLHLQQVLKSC
HSF-1 act: increases HSF-1 driven luciferase reporter signal. NIH3T3-HGL HSF-1 luciferase reporter, MG132, 8 h; 100% = twice DMSO control signal. activation, % at 9 µM. actives 1.7% (n = 300,000). AID 504408;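 active means mean replicate activation of at least 50% with a set share of replicates each reaching 50%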;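 further: 0% = median of the neutral control wells and 100% = twice that signal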
CHT block: inhibitors of human choline transporter CHT | B-score at 10 µM | Q9GZV3 | actives 0.86% (n = 310,000) | CHT-expressing cells, membrane potential dye, choline response; active compounds read low;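 active means B-score over 3 SD under the library average, and starting fluorescence ratio not unusually high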;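 further: choline stimulus applied at its EC90 after an EC20 pre-addition; B-score computed on integrated fluorescence ratio after choline addition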
HSF1 inh: HSF1 inhibition; NIH3T3-HGL HSE-luciferase, MG132-induced, luminescence 8 h; active compounds read low; activity change, negative = inhibition, % at 7.5 µM (by protocol); actives 0.77% (n = 300,000);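 active means more than half of replicate wells show activity change below -50%, luminescence cut by over half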;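 further: luciferase reports HSF-1 transcriptional activity via heat shock element; 0% = median of DMSO wells and -100% = zero luminescence signal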
CHT allo act: human CHT allosteric activation | CHT-expressing cells, membrane potential dye, choline EC20; active compounds read high; LV-AA mutant CHT in HEK293 cells | B-score at 10 µM | actives 0.49% (n = 310,000);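 active means initial fluorescence not abnormally high and integrated response B-score, plate-corrected, over 3 SD above library mean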
Lipid droplet: modulators of hepatic lipid droplet formation. actives 0.4% (n = 240,000). AML12 mouse hepatocytes, oleate lipid droplets, BODIPY imaging. inhibition, % at 6.5 µM;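 active means lipid droplet intensity inhibited by at least 50%, with more than 500 cells counted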
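Test system: AML12 mouse liver cells; schedule: overnight exposure; technique: high-content imaging of BODIPY-stained droplets and DAPI nuclei; read-out: % inhibition of corrected integrated BODIPY droplet signal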
CHT act confirm: confirmation of human choline transporter (CHT) activators | shares compounds with CHT allo act | CHT-expressing cells, membrane potential dye fluorescence (FDSS); % of choline EC20–EC90 response window; HEK293 expressing CHT LV-AA mutant; choline added at its EC20 | activation, % at 10 µM | actives 91% (n = 2,500) | AID 504833;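 active means primary screen active, with duplicate mean activation above negative control mean plus 3 SD, cut at about 11% in these data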
HEK293 MP dye: counter-screen for CHT activators: effect in parental HEK293 cells. shares compounds with CHT allo act. membrane potential dye fluorescence (FDSS); measured after EC20 choline addition. ratio readout change at 10 µM, hits read low. actives 62% (n = 2,500). AID 623908;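 active means duplicate-averaged ratio beyond 3 SD from buffer wells, up or down, though filed actives are nearly all decreases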
Numbers without * were called inactive; i = inactive; nt = not tested or not shown. Sampled rows, rich in hits. Any-hit rate of the full collection: about 4.9%.

SMILES	PHOSPHO1 block	HSF-1 act	CHT block	HSF1 inh	CHT allo act	Lipid droplet	CHT act confirm	HEK293 MP dye
COc1cc(OC)c(-c2nc3ccccc3s2)cc1OC	-9	-10	i	-2	i	3	nt	nt
Cc1cccc(N2CCN(C(=O)C3CCCN(S(=O)(=O)c4cnc[nH]4)C3)CC2C)c1 (configuration not stated)	-7	9	i	1	i	-4	nt	nt
Cc1csc2c(NCCCN3CCOCC3)ncnc12	47	-4	i	-3	i	-2	41*	-38*
COCCCNCC(O)COc1ccccc1F (configuration not stated)	-5	2	i	-5	i	16	nt	nt
COC(=O)/C(C#N)=C/c1c(N2CCN(C)CC2)nc2ccccn2c1=O	24	8	i	-2	7.3*	-8	48*	-56*
CCn1ccnc1CNC(=O)c1cc(COc2ccc(F)cc2F)on1	-7	-7	i	3	i	10	nt	nt
CCOc1ccc(-c2c[n+]3c(n2-c2ccccc2)CCCCC3)cc1	-15	0	i	8	7.2*	-19	15*	i
Cc1cc2c3c(ccc(C)c3n1)N=CN2c1ccccc1	8	-6	i	-5	i	8	49*	-60*
CCc1cccc(CC)c1-n1c(SCC(=O)N2CCc3ccccc3C2)nnc1-c1cccnc1	-23	5	i	5	i	4	8	i
Nc1c(-c2cccc([N+](=O)[O-])c2)nc2ccccn12	-6	49	i	24	i	44	53*	-50*
O=C1OCCC1Sc1nc2ccccc2c(=O)n1Cc1ccccc1 (configuration not stated)	-1	12	i	0	i	2	nt	nt
CC(C)C(=O)N1CCN(c2cc(N3CCN(C)CC3)c(F)cc2[N+](=O)[O-])CC1	9	8	i	-4	7.9*	-2	45*	-49*
Cc1ccc(C)c2[nH]c(=O)c(CN(CC3CCCO3)C(=S)NCc3ccco3)cc12 (configuration not stated)	-45	9	i	9	i	-3	nt	nt
C=C1CCN(Cc2ccccc2)S(=O)(=O)c2ccccc21	36	-5	i	0	9*	-1	26*	i
CCN1CCN(c2nc(-c3ccccn3)nc3ccccc23)CC1	-68	-8	i	-6	i	nt	57*	-92*
COC(=O)C1=C(C)N(Cc2ccccc2)C(=NCC(C)C)N[C@H]1c1ccccc1	-47	1	i	7	i	nt	35*	i
CCn1cc(C(=O)NCCC(C)C)c(=O)c2cc(F)c(N3CCN(C)CC3)cc21	nt	4	i	-3	i	nt	nt	nt
O=C(COC(=O)c1ccc(S(=O)(=O)N2CCCC2)cc1)Nc1ccc(F)cc1F	48	10	i	-8	i	16	nt	nt
Cc1ccc(-c2nnc(SCC(=O)N(CC(C)C)c3c(N)n(Cc4ccccc4)c(=O)[nH]c3=O)n2N)cc1	5	0	i	-2	i	0	nt	nt
COc1ccc(-n2nc3c(=O)[nH][nH]c3cc2=O)cc1	49	-3	i	-9	i	2	nt	nt
CCOC(=O)C1C(=O)C(C(=O)OCC)C(c2cccnc2)NC1c1cccnc1 (configuration not stated)	-6	-11	i	-15	i	nt	nt	nt
COc1cccc2c1c(NC(=O)Nc1ccc(F)cc1F)nn2C	20	-11	i	-13	i	-9	nt	nt
COc1ccc(Oc2nc3c(c(=O)n(C)c(=O)n3C)n2Cc2ccccc2)cc1	12	-1	i	-1	i	0	nt	nt
CCn1c(-c2csc3c2CCCC3)n[nH]c1=S	-5	8	i	1	i	0	nt	nt
CC(C)CCn1c(Oc2ccc(Cl)cc2)nc2c1c(=O)n(C)c(=O)n2C	12	1	i	1	i	-2	25*	i
SMILES	PHOSPHO1 block	HSF-1 act	CHT block	HSF1 inh	CHT allo act	Lipid droplet	CHT act confirm	HEK293 MP dye
Cc1cc(C(=O)Nc2ccc(C(=O)O)cc2)c(C)o1	30	0	i	-8	i	-4	nt	nt
Cc1ccc(C)c(CSc2nnc(-c3cccs3)n2Cc2ccco2)c1	29	24	i	8	7.1*	nt	60*	i
O=[N+]([O-])c1ccc(/C=C/C2=NN(c3ccccc3)C(c3ccco3)C2)cc1 (configuration not stated)	1	nt	i	nt	15*	25	51*	i
Cc1ccc(NS(=O)(=O)c2ccc(-c3cnc(C4CC4)o3)cc2)cc1	37	-2	i	2	i	7	nt	nt
N#Cc1c(Nc2ccccc2)s[nH]c1=O	22	-12	i	-13	i	3	nt	nt
CCN(CC)CCNc1nc2c(c(=O)[nH]c(=O)n2C)n1CC(O)COc1ccc(Cl)cc1Cl (configuration not stated)	15	1	i	-4	9.5*	nt	53*	-53*
CCN(Cc1ccccc1)C(=O)COC(=O)CNS(=O)(=O)c1ccc(C)cc1	-5	0	i	0	i	4	nt	nt
CC(CC12CC3CC(CC(C3)C1)C2)NCc1ccccc1O (configuration not stated)	19	46	i	19	i	4	5	i
CC(=O)N(Cc1cccc(Br)c1)c1ccc(N2CCOCC2)c(Cl)c1	14	3	i	5	i	-20	nt	nt
CCOC(=O)Cn1c2c(c(=N)c3c1CCC3)CCCC2	3	1	i	-5	i	-18	42*	-34*
CCC(=O)N1CCN(c2ccccc2NC(=O)c2ccc([N+](=O)[O-])o2)CC1	24	22	i	25	8.9*	-50	12*	i
O=C(C1CCN(CC2CC=CCC2)CC1)N(CCc1ccccc1)Cc1ccccc1 (configuration not stated)	-15	-8	i	-6	i	0	4	i
Cn1c2ccccc2c(=O)c2cc(C#Cc3ccc(N)cc3)ccc21	15	7	i	0	i	nt	nt	nt
C=CCN1C(=O)C2(NC(=O)c3ccccc3N2)c2ccccc21 (configuration not stated)	-7	2	i	-1	i	-11	nt	nt
C=CCn1c(C)nnc1SCC(=O)Nc1nccs1	nt	-22	i	0	i	11	nt	nt
C=C1SC(=Nc2ccccc2Cl)N(C(=O)c2sc3ccccc3c2Cl)C12CCCCC2	30	32	i	23	i	-15	nt	nt

Screening data deposited in PubChem BioAssay by several laboratories.
